hERG rescue = hERG rescue from dofetilide block, primary screen, cell-based, CHO-hERG, FluxOR thallium flux, dofetilide IC70 | dofetilide IC70 present | activation (rescue from dofetilide block), less the hit threshold, % at 10 µM | 310,000 tested, 0.51% active | AID 1511, 2009;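 active means activation above the mean of controls blocked by dofetilide plus 5 SD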;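 further: thallium influx through hERG after potassium depolarization seen as dye fluorescence rise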
KCNK3 block = human KCNK3 channel inhibitors, primary screen, CHO cells, FluxOR thallium flux, B-score | Potassium channel subfamily K member 3 (Homo sapiens), O14649 | FluxOR fluorescence; hits give low values | B-score at 10 µM | 340,000 tested, 0.84% active | AID 602410, 2012;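 active means B-score under library mean minus 4 SD, starting fluorescence ratio at most library mean plus 5 SD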;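 further: more negative B-score means stronger inhibition of thallium flux through KCNK3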
KCNK9 block = KCNK9 potassium channel inhibitors, primary screen, HEK293 cells, thallium flux; Potassium channel subfamily K member 9 (Homo sapiens), Q9NPC2; FluxOR thallium flux fluorescence; hits give low values; B-score at 10 µM; 310,000 tested, 1.2% active; AID 488922, 2010;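 active means ratio B-score over 3 SD below the library mean, with starting fluorescence within 5 SD of its mean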;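 further: negative B-score means less thallium flux so channel inhibition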
Kir21 block = inhibitors of mouse Kir2.1 inward-rectifier potassium channel; HEK293-Kir2.1, FluxOR thallium flux fluorescence; hits give low values; B-score at 10 µM; 310,000 tested, 0.85% active;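 active means fluorescence ratio B-score at or below minus 3 SD of library scores, with starting-brightness B-score within 2 SD, cut at about -4.2 in these data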;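 further: channel flux triggered by added potassium and thallium sulfate stimulus; B-score of peak minus minimum fluorescence over baseline after thallium stimulus; more negative B-score means stronger Kir2.1 block with less thallium influx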
Target sequence (P35561 whole entry, looked up): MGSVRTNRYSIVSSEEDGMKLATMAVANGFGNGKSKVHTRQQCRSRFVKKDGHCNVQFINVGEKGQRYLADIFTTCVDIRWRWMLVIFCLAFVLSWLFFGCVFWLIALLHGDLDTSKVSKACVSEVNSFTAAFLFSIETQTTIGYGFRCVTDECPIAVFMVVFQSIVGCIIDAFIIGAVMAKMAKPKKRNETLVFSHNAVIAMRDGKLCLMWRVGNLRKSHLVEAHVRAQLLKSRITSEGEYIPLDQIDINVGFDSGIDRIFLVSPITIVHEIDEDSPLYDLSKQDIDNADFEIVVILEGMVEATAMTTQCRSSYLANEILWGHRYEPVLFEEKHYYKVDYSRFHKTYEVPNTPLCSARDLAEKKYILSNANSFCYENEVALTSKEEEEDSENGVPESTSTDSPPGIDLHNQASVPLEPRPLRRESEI
KCNQ1 block = inhibitors of human KCNQ1 channel, primary screen, cell-based, thallium flux, high-throughput. 310,000 tested, 1.3% active. B-score at 10 µM. AID 2642, 2010. CHO-K1 KCNQ1, FluxOR thallium flux fluorescence; hits give high values;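 active means compounds whose thallium flux B-score, printed positive for inhibition, exceeds three library SD while starting fluorescence stays within three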;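 further: channel opened by potassium depolarization with thallium stimulus after 20 min compound exposure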
KCNQ1 act = potentiators or activators of KCNQ1 channel, primary screen, cell-based, thallium flux, high-throughput; B-score at 10 µM; 310,000 tested, 0.35% active; CHO-K1 KCNQ1, thallium flux FluxOR fluorescence; hits give high values;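 active means fluorescence ratio B-score, a plate-corrected score, at least three library SD, with initial intensity B-score within 5 SD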
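Schedule – 37 °C overnight plating, 90-min dark dye load, 20-min compound pretreatment · System – stable KCNQ1 CHO-K1 line · Probe or stimulus – thallium- and potassium-containing depolarizing buffer · Measured by – kinetic FluxOR fluorescence, 10 s baseline plus 110 s post-stimulus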
An asterisk follows results filed as active; i = inactive; nt = no result given. An excerpt weighted towards active compounds, which were near 3.7% of everything screened.

SMILES	hERG rescue	KCNK3 block	KCNK9 block	Kir21 block	KCNQ1 block	KCNQ1 act
COc1ccc(CNC(=O)C2CCN(S(=O)(=O)N3CCCC3)CC2)c(OC)c1	-9	i	i	-0.04	i	i
COC(=O)c1c(NC(=O)COC(=O)CCc2ccc(S(=O)(=O)N3CCOCC3)cc2)sc2c1CCC2	-4	i	i	0.43	i	i
Cc1cccc(N2CCN(C(=O)Cn3sc4nc(C)cc(C)c4c3=O)CC2C)c1 (configuration not stated)	-8	i	i	-2.1	i	14*
CN(C(=O)CSc1nnc(-c2c[nH]c3ccccc23)n1C1CC1)C1CCS(=O)(=O)C1 (configuration not stated)	nt	i	nt	nt	nt	nt
CCOC(=O)c1ccc(NC(=O)Cn2nnc(-c3ccccc3)n2)cc1	14*	i	i	1.7	i	i
Cc1ccc(N2CC(C(=O)OCC(=O)c3ccc[nH]3)CC2=O)cc1 (configuration not stated)	-18	i	i	-0.26	i	i
CNC(=S)Nc1cccc(-c2cnc3ccccc3n2)c1	-5	i	i	0.96	i	i
COc1ccc(C)cc1NC(=O)CN1CCCC1c1ccc2c(c1)OCCCO2 (configuration not stated)	nt	i	nt	nt	nt	nt
COc1ccccc1CNCC(=O)Nc1ccccc1-n1cccc1	-12	i	i	-4.5*	i	i
CCCN(CCC)C(=S)NC1CC2C=CC1C2 (configuration not stated)	-16	i	i	-4.7*	i	i
CCOc1ccc(S(=O)(=O)Oc2ccc3ccccc3c2)cc1	-7	i	i	-0.58	6*	i
CCCCCCn1c2c(c(=N)c3c1CCC3)CCC2	-26	i	i	-0.68	6*	i
O=C1c2cccc3c([N+](=O)[O-])ccc(c23)C(=O)N1c1ccc(Cl)cn1	-19	i	i	-5*	7*	i
Cc1ccc(N(C)S(=O)(=O)c2cc3c(cc2C)NC(=O)CO3)cc1	-8	i	i	-0.35	i	i
COC(=O)CNC(c1ccccc1)c1cc(Br)ccc1NS(=O)(=O)c1ccccc1 (configuration not stated)	-7	i	-6.6*	-0.06	i	i
O=C(O)C(Oc1ccc(Cl)cc1)c1ccc(Cl)cc1 (configuration not stated)	nt	i	nt	nt	nt	nt
O=c1c2cc(Cl)ccc2nc(-c2ccc([N+](=O)[O-])cc2)n1O	21*	i	i	-0.1	i	13*
Cc1ccc(NC(=O)Nc2cccc([N+](=O)[O-])c2)nc1	-6	i	i	2	i	i
COc1cccc(/C=C(/C(=O)OCC(=O)NC2CCCCCCC2)c2ccccc2)c1	-25	i	-9.9*	-1.1	10*	i
CCC1(c2ccc(Cl)cc2)NC(=S)N(c2ccccc2)N1 (configuration not stated)	49*	i	i	-0.07	i	40*
O=C1C2C3CCC(C3NCc3ccccc3)C2C(=O)N1Cc1ccccc1 (configuration not stated)	-23	i	i	-1.7	6*	i
CC(C)NC(=O)[C@H](CSCc1ccccc1)N1Cc2ccccc2C1=O	-6	i	i	0.33	i	i
CC(C)c1nc(SCC(=O)c2ccccc2)c2c(=O)n(C)c(=O)n(C)c2n1	-8	i	i	0.33	i	i
Cc1ccc(-c2nc(NC(=O)CSc3cc(C)c4ccccc4n3)ns2)cc1	-6	i	i	-0.52	i	i
Cc1ccc(Oc2ccc(OCC(=O)NC(CC(C)C)C(=O)O)cc2)cc1 (configuration not stated)	4.9*	i	i	-1.5	i	i
SMILES	hERG rescue	KCNK3 block	KCNK9 block	Kir21 block	KCNQ1 block	KCNQ1 act
O=C1C(Cl)=C(Nc2ccc3cn[nH]c3c2)C(=O)c2ccccc21	-9	i	i	1.1	9*	i
C=CCOC(=O)c1ccccc1C(=O)OCC1CO1 (configuration not stated)	nt	i	nt	nt	nt	nt
OCC1(CCc2ccccc2)CCN(Cc2ccc(OC(F)F)cc2)CC1	-16	i	i	-3	i	i
Cc1ccc(C(C)C)c(OCC(=O)NNC(=O)Cc2ccc(S(=O)(=O)N3CCOCC3)s2)c1	nt	i	nt	nt	nt	nt
COc1cc(NC(=O)CSc2ncnc3sc4c(c23)CCCC4)c(C(=O)O)cc1OC	-10	i	i	-0.29	i	i
O=C(CNC(=O)c1ccc(F)cc1)N/N=C/c1cc(Br)ccc1OCc1ccccc1	-2	i	i	0.05	i	i
COc1ccc([N+](=O)[O-])cc1NC(=O)CSCc1cc(C)cc(C)c1	-3	i	i	-8.7*	i	i
CCOc1ccccc1NC(=O)NNC(=O)c1ccc2ccccc2c1	-6	i	i	-0.31	i	i
Cn1c(CNC(=O)c2ccc(Cl)cc2)nnc1SCC(=O)NC1CCCC1	-6	i	i	0.56	i	i
C(#CCN1CCC(Cc2ccccc2)CC1)COCCOCc1ccccc1	-14	i	i	-5*	i	i
CC(c1ccccc1)N1CCC(CNC(=S)Nc2cccc(Cl)c2)C1 (configuration not stated)	-14	i	i	-5.9*	i	i
O=C(COc1cccc(C(F)(F)F)c1)NCC(c1ccco1)N1CCCCC1 (configuration not stated)	-14	i	i	-0.85	i	i
Cc1ccc(OCCNCc2ccccc2)c(C)c1	-7	i	i	-4.6*	i	i
O=C(NN1C(=O)CSC1=S)C(=O)NN1C(=O)CSC1=S	5.2*	i	i	-0.87	i	i
COc1cc(CN2CCCCC2C(=O)Nc2ccc(Oc3ccccc3)nc2)ccc1O (configuration not stated)	-10	i	i	0.21	i	i
CN(C)C(=O)c1c2c(nc3ccccc13)CCCC2	8.1*	i	i	-0.81	i	i
Cc1nc(N2CCCCC2)c2c(C)c(C(=O)Nc3ccc4c(c3)OCCO4)sc2n1	-12	i	i	1.8	i	i
Cc1cnnn1-c1ccc(C(=O)CCl)cc1	-24	i	i	0.47	6*	i
Cn1nnnc1SC(C(=O)Nc1cccc(C(F)(F)F)c1)c1ccccc1 (configuration not stated)	-11	i	-7*	0.11	i	i
